Holding throughout (format): cell-based
For assay [1], the target named is Histone-lysine N-methyltransferase EZH2 (Mus musculus) (UniProt Q61188). The assay is described as follows: Inhibition of EZH2 in mouse B16-F1 migrating cells assessed as fold change in H3K27me3-buffered regulated Cmpk2-mRNA expression at 3 uM measured by ChIP-seq analysis relative to control cells. Summed up: (§1)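 Confluent B16-F1 cells on fibronectin-coated plates, cultured at 37 °C and 7% CO2, were scratched at multiple sites to induce migration. They were then held 3 h in growth medium containing 3 µM GSK343, with the inhibitor added 3 h before lysis. Unscratched cells served as controls. Poly A mRNA was analysed by RNA-seq (n=3 GSK343, n=5 controls). Linear models removed batch effects, and buffered genes were those altered only under GSK343 (FDR <0.05, fold change >1.3).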
Sequence of Histone-lysine N-methyltransferase EZH2 (Mus musculus) (Q61188 whole entry): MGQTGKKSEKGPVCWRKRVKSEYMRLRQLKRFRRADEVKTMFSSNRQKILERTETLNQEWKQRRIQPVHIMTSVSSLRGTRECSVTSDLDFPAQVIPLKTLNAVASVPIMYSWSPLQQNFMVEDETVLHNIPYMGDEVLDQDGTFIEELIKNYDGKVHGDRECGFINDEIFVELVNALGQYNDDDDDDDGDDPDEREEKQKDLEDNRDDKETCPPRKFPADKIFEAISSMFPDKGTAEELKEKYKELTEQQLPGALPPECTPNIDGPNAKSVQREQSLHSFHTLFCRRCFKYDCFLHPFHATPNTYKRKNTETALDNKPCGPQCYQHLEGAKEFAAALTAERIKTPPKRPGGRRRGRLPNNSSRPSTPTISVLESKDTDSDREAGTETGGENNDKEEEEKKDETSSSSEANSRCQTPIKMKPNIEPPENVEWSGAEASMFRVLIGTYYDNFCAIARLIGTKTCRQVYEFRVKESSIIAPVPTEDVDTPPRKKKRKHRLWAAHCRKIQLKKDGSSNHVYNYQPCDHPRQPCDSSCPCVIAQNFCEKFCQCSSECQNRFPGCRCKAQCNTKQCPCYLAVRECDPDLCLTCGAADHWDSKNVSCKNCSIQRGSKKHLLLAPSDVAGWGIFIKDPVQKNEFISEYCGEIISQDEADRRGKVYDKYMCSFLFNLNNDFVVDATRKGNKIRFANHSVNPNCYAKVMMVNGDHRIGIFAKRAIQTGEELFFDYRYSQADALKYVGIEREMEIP

The target is the same in assay [2]. The assay is described as follows: Inhibition of EZH2 in mouse B16-F1 migrating cells assessed as fold change in H3K27me3-buffered regulated Sqle-mRNA expression at 3 uM measured by […] analysis relative to control cells. Summed up: (§2)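 Confluent B16-F1 cells on fibronectin-coated plates were scratched at multiple sites, washed once with DMEM and left to migrate 3 h in growth medium (37 °C, 7% CO2); unscratched cells served as control. GSK343 (3 µM) was added 3 h before lysis. Poly A mRNA was sequenced (RNA-seq), with 5 replicates for untreated and 3 for treated cells. Differential expression was called by linear model with batch correction, at FDR <0.05 and fold change ≥1.3.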

Assay [3] has the same target. The assay is described as follows: Inhibition of EZH2 in mouse B16-F1 migrating cells assessed as fold change in H3K27me3-buffered regulated Ern1-mRNA expression at 3 uM measured by ChIP-seq analysis relative to control cells. Summed up:
as §1

Assay [4] shares this target. The assay is described as follows: Inhibition of EZH2 in mouse B16-F1 migrating cells assessed as fold change in H3K27me3-buffered regulated Fam60a-mRNA expression at 3 uM measured by […] analysis relative to control cells. The essentials: as §1
Assay [5] shares this target. The assay is described as follows: Inhibition of EZH2 in mouse B16-F1 migrating cells assessed as fold change in H3K27me3-independent regulated Adgrg1-mRNA expression at 3 uM measured by […] analysis relative to control cells. The essentials:
as §2

For assay [6] the target is unchanged. Put plainly: Inhibition of EZH2 in mouse B16-F1 migrating cells assessed as fold change in H3K27me3-buffered regulated Hs3st1-mRNA expression at 3 uM measured by […] analysis relative to control cells. Summed up: as §1
The target is the same in assay [7]. Put plainly: Inhibition of EZH2 in mouse B16-F1 migrating cells assessed as fold change in H3K27me3-buffered regulated Spag1-mRNA expression at 3 uM measured by […] analysis relative to control cells. The essentials: as §2
Assay [8] has the same target. Put plainly: Inhibition of EZH2 in mouse B16-F1 migrating cells assessed as fold change in H3K27me3-buffered regulated Pde4d-mRNA expression at 3 uM measured by ChIP-seq analysis relative to control cells. Summed up: as §1
For assay [9] the target is unchanged. The assay is described as follows: Inhibition of EZH2 in mouse B16-F1 migrating cells assessed as fold change in H3K27me3-buffered regulated Vegfc-mRNA expression at 3 uM measured by […] analysis relative to control cells. The essentials: as §2
For assay [10] the target is unchanged. Put plainly: Inhibition of EZH2 in mouse B16-F1 migrating cells assessed as fold change in H3K27me3-independent regulated Serpinb8-mRNA expression at 3 uM measured by […] analysis relative to control cells. The essentials:
as §2

For assay [11] the target is unchanged. Put plainly: Inhibition of EZH2 in mouse B16-F1 migrating cells assessed as fold change in H3K27me3-buffered regulated Paxbp1-mRNA expression at 3 uM measured by […] analysis relative to control cells. The essentials:
as §1

Assay [12] shares this target. The assay is described as follows: Inhibition of EZH2 in mouse B16-F1 migrating cells assessed as fold change in H3K27me3-buffered regulated Hdac10-mRNA expression at 3 uM measured by […] analysis relative to control cells. Summed up:
as §1

The target is the same in assay [13]. The assay is described as follows: Inhibition of EZH2 in mouse B16-F1 migrating cells assessed as fold change in H3K27me3-buffered regulated Nup37-mRNA expression at 3 uM measured by […] analysis relative to control cells. The essentials: as §1
The target is the same in assay [14]. Put plainly: Inhibition of EZH2 in mouse B16-F1 migrating cells assessed as fold change in H3K27me3-independent regulated Hells-mRNA expression at 3 uM measured by […] analysis relative to control cells. Summed up:
as §2

The target is the same in assay [15]. The assay is described as follows: Inhibition of EZH2 in mouse B16-F1 migrating cells assessed as fold change in H3K27me3-buffered regulated Kcnj14-mRNA expression at 3 uM measured by ChIP-seq analysis relative to control cells. The essentials: as §1
For assay [16] the target is unchanged. The assay is described as follows: Inhibition of EZH2 in mouse B16-F1 migrating cells assessed as fold change in H3K27me3-buffered regulated Ptp4a1-mRNA expression at 3 uM measured by […] analysis relative to control cells. The essentials: as §1
Assay [17] deals with T1, RNA polymerase II (Mus musculus) (UniProt P08775+Q8CFI7+P97760+A0A3Q4L2S8+Q80UW8+P61219+P62488+Q923G2+P60898+O08740+Q63871+P62876). The assay is described as follows: Inhibition of RNA polymerase II in mouse B16-F1 migrating cells assessed as fold change in Plekha2-RNA stability at 0.1 mM measured by […] analysis relative to control cells.
In assay [18] the target is T1, RNA polymerase II (Mus musculus). The assay is described as follows: Inhibition of RNA polymerase II in mouse B16-F1 migrating cells assessed as fold change in Mad2l2-RNA stability at 0.1 mM measured by ChIP-seq analysis relative to control cells.
Assay [19] shares this target. Put plainly: Inhibition of RNA polymerase II in mouse B16-F1 migrating cells assessed as fold change in Fth1-RNA stability at 0.1 mM measured by ChIP-seq analysis relative to control cells.
Assay [20] has the same target. The assay is described as follows: Inhibition of RNA polymerase II in mouse B16-F1 migrating cells assessed as fold change in Trpv2-RNA stability at 0.1 mM measured by […] analysis relative to control cells.
For assay [21] the target is unchanged. The assay is described as follows: Inhibition of RNA polymerase II in mouse B16-F1 migrating cells assessed as fold change in BC004004-RNA stability at 0.1 mM measured by […] analysis relative to control cells.
The target is the same in assay [22]. The assay is described as follows: Inhibition of RNA polymerase II in mouse B16-F1 migrating cells assessed as fold change in Tbp-RNA stability at 0.1 mM measured by […] analysis relative to control cells.
For assay [23] the target is unchanged. Put plainly: Inhibition of RNA polymerase II in mouse B16-F1 migrating cells assessed as fold change in Alkbh2-RNA stability at 0.1 mM measured by […] analysis relative to control cells.
Assay [24] has the same target. Put plainly: Inhibition of RNA polymerase II in mouse B16-F1 migrating cells assessed as fold change in Tmsb10-RNA stability at 0.1 mM measured by […] analysis relative to control cells.
Assay [25] has the same target. Put plainly: Inhibition of RNA polymerase II in mouse B16-F1 migrating cells assessed as fold change in Agps-RNA stability at 0.1 mM measured by […] analysis relative to control cells.

Regarding `CCCc1cc(C)[nH]c(=O)c1CNC(=O)c1cc(-c2ccnc(N3CCN(C)CC3)c2)cc2c1cnn2C(C)C`, the log2FC was -0.46 in [1]; 0.39 in assay [2]; 0.72 in assay [3]; -0.61 in [4]; 0.48 in assay [5]; 0.78 in [6]. Moreover, the log2FC in [7] is -0.78; in [8] it was 0.75; in [9], -0.44; in assay [10] it was 0.81; in [11], -0.55; in assay [12] it was -0.44. In addition, the log2FC in [13] is -0.38; in assay [14] it was -0.45; in assay [15], 1.07; in assay [16] it was 0.38.
Consider `OC[C@H]1O[C@@H](n2cnc3cc(Cl)c(Cl)cc32)[C@H](O)[C@@H]1O`, for which the log2FC in assay [17] is 0.71; in assay [18], 0.43; in [19] it was 0.6; in assay [20] it was 0.41; in [21] it was 0.39; in assay [22], -0.56. For the same molecule, the results for the log2FC in assay [23], in assay [24] and in assay [25] were 0.66, 0.62 and -0.58, respectively.

For the origin of these results see ChEMBL document CHEMBL5674883, “The Heterochromatin Landscape in Migrating Cells and the Importance of H3K27me3 for Associated Transcriptome Alterations” (Cells, 2018).
